From ChEMBL document CHEMBL1124663, “Design, synthesis, antineoplastic activity, and chemical properties of bis(carbamate) derivatives of 4,5-bis(hydroxymethyl)imidazole” (J Med Chem, 1989) come the findings set out here.

Data set [1] concerns Mus musculus. As to the kind of experiment: Toxicity day evaluation was carried out on day 5 for animal dosed with 50 mg/kg compound; 5/5. It is filed as organism-based. On the set-up: dose 50 mg/kg. The note with it: in vivo.
For data set [2], the system named is Mus musculus. As to the kind of experiment: Body Weight Difference (BWD) of test animals administered with 100 mg/kg compound is determined on day 5 for P388 tumor cells. The data set is classed as functional. A digest of the protocol:
(§1)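 P388 leukaemia: about 10^6 cells in ascitic fluid inoculated ip on day 0 (CD2F1 mice). Compound given ip in normal saline as a freshly prepared solution or suspension, once daily on days 1–5. Treated-minus-control body weight difference in g, taken as day 5 minus day 1 weight. Groups of six.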

Data set [3] deals with Mus musculus. As to the kind of experiment: Toxicity day evaluation was carried out on day 5 for animal dosed with 100 mg/kg compound; 5/5. It is filed as organism-based. On the set-up: dose 100 mg/kg. The note with it: in vivo.
Data set [4] deals with Mus musculus. As to the kind of experiment: Body Weight Difference (BWD) of test animals administered with 400 mg/kg compound is determined on day 5 for P388 tumor cells. The data set is classed as functional. The procedure, abridged:
as §1

Data set [5] relates to Mus musculus. As to the kind of experiment: Toxicity day evaluation was carried out on day 5 for animal dosed with 400 mg/kg compound; 4/5. It is filed as organism-based. On the set-up: dose 400 mg/kg. The note with it: in vivo.
Data set [6] has as its system Mus musculus. As to the kind of experiment: Toxicity day evaluation was carried out on day 5 for animal dosed with 200 mg/kg compound; 5/5. The data set is classed as organism-based. On the set-up: dose 200 mg/kg. Particulars: in vivo.
Data set [7] has as its system Mus musculus. As to the kind of experiment: Ability of 100 mg/kg of compound to kill tumor cells in mice is expressed as the log of the tumor cell population at the onset of treatment minus the log of the tumor cell population at the end of treatment. The data set is classed as functional.
For data set [8], the system named is Mus musculus. As to the kind of experiment: Ability of 50 mg/kg of compound to kill tumor cells in mice is expressed as the log of the tumor cell population at the onset of treatment minus the log of the tumor cell population at the end of treatment. It is filed as functional.
The subject of data set [9] is Mus musculus. As to the kind of experiment: Body Weight Difference (BWD) of test animals administered with 50 mg/kg compound is determined on day 5 for P388 tumor cells. It is filed as functional. A digest of the protocol:
as §1

Data set [10] relates to Mus musculus. As to the kind of experiment: Body Weight Difference (BWD) of test animals administered with 200 mg/kg compound is determined on day 5 for P388 tumor cells. The data set is classed as functional. A digest of the protocol: as §1
Data set [11] relates to Mus musculus. As to the kind of experiment: Body Weight Difference (BWD) of test animals with P388 administered with 25 mg/kg compound is determined. It is filed as functional. A digest of the protocol: as §1
Data set [12] deals with Mus musculus. As to the kind of experiment: Toxicity day evaluation was carried out on day 5 for animal dosed with 400 mg/kg compound. Number of animals in initial test groups were 6. On the set-up: dose 400 mg/kg. The note with it: in vivo. It is filed as organism-based.
The subject of data set [13] is Mus musculus. As to the kind of experiment: Ability of 25 mg/kg of compound to kill P388 tumor cells in mice is expressed as the log of the tumor cell population at the onset of treatment minus the log of the tumor cell population at the end of treatment. The data set is classed as functional. The procedure, abridged: (§2)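 P388 leukemia, 10^6 cells implanted ip on day 0. Drug given ip daily on days 1-5 as a saline suspension freshly prepared before injection. Log cell kill is computed from survival, with % T/C taken as median survival time of treated versus control mice.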

In data set [14] the test system is Mus musculus. As to the kind of experiment: The percent of the median survival time of test mice compared to control mice is determined for mice administered with 25 mg/kg compound. It is filed as functional.
Data set [15] relates to Mus musculus. As to the kind of experiment: Body Weight Difference (BWD) of test animals with P388 administered with 200 mg/kg compound is determined. The data set is classed as functional. The procedure, abridged:
as §1

Data set [16] relates to Mus musculus. As to the kind of experiment: Body Weight Difference (BWD) of test animals with P388 administered with 50 mg/kg compound is determined. It is filed as functional. The procedure, abridged: as §1
The subject of data set [17] is Mus musculus. As to the kind of experiment: Toxicity day evaluation was carried out on day 5 for animal dosed with 25 mg/kg compound. Number of animals in initial test groups were 6. It is filed as organism-based. The arrangement: dose 25 mg/kg. Particulars: in vivo.
In data set [18] the test system is Mus musculus. As to the kind of experiment: Body Weight Difference (BWD) of test animals with P388 administered with 400 mg/kg compound is determined. The data set is classed as functional. A digest of the protocol:
as §1

Data set [19] concerns Mus musculus. As to the kind of experiment: Toxicity day evaluation was carried out on day 5 for animal dosed with 100 mg/kg compound. Number of animals in initial test groups were 6. The data set is classed as organism-based. On the set-up: dose 100 mg/kg. Particulars: in vivo.
Data set [20] deals with Mus musculus. As to the kind of experiment: Ability of 50 mg/kg of compound to kill P388 tumor cells in mice is expressed as the log of the tumor cell population at the onset of treatment minus the log of the tumor cell population at the end of treatment. The data set is classed as functional. A digest of the protocol:
as §2

The subject of data set [21] is Mus musculus. As to the kind of experiment: Toxicity day evaluation was carried out on day 5 for animal dosed with 200 mg/kg compound. Number of animals in initial test groups were 6. The data set is classed as organism-based. On the set-up: dose 200 mg/kg. The note with it: in vivo.
Data set [22] deals with Mus musculus. As to the kind of experiment: Toxicity day evaluation was carried out on day 5 for animal dosed with 50 mg/kg compound. Number of animals in initial test groups were 6. It is filed as organism-based. The arrangement: dose 50 mg/kg. The note with it: in vivo.
Data set [23] relates to Mus musculus. As to the kind of experiment: Body Weight Difference (BWD) of test animals administered with 100 mg/kg compound is determined. The data set is classed as functional.

Turning to `CNC(=O)OCc1nc(SC)n(-c2ccccc2)c1COC(=O)NC`, the “Survivors / animals tested” value with Mus musculus [1] was 5; in the data set on Mus musculus [3], 5; in the data set with Mus musculus [5] it was 4; in the data set with Mus musculus [6] it was 5. Further, the BWD is listed as -1.6 g in the data set with Mus musculus [2], -5.2 g in the data set on Mus musculus [4], -1.4 g with Mus musculus [9] and -3 g in the data set on Mus musculus [10]. In addition, the results for the KE in the data set with Mus musculus [7] and with Mus musculus [8] were 0.17 and 0.6, respectively.
Turning to `COc1nc(COC(=O)NC(C)C)c(COC(=O)NC(C)C)n1C`, the BWD in the data set with Mus musculus [11] is given as -0.1 g; with Mus musculus [15], -2.6 g; in the data set on Mus musculus [16], -1 g; in the data set with Mus musculus [18] it was -4.2 g; with Mus musculus [23] it was -2.1 g. The “Survivors / animals tested” value with Mus musculus [12], in the data set with Mus musculus [17], in the data set with Mus musculus [19], in the data set with Mus musculus [21] and in the data set on Mus musculus [22] was 6 each time. In addition, the KE was -0.6 in the data set with Mus musculus [13] and 0.54 with Mus musculus [20]. Also, the T/C in the data set on Mus musculus [14] was found to be 130%.

As usually defined, the T/C is the result in the treated group divided by that in the control group, in per cent.
